Results on four substances are retold here after paper PMC2193507 (The Journal of Experimental Medicine, 2001).

A short description of data set [1]: Isoaspartyl content of peptides. The format is physicochemical. As to conditions: tested at 250 pmol. In short, it runs like this:
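Isoaspartate quantified by radiolabelled methyl incorporation using protein isoaspartyl methyltransferase and S-adenosyl-L-[methyl-3H]methionine, following the ISOQUANT kit protocol. Each peptide preparation was tested at 250 pmol. The manufacturer's standard gave an estimated 1,754 cpm per pmol. Batches had been stored frozen or at 4°C.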

A further data set has as its system T cell proliferation. The following applies: in words; cited from earlier work.
In the next data set the test system is type A T cells. The experiment in a line: Type A T cell hybridomas, recognition. The format is cell-based. As to conditions: all type A T cells in Table 1. In short, it runs like this:
(§1)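 IL-2 release assay: I-Ak-expressing M12.C3.F6 B lymphoma cells (5 × 104) were incubated with T cell hybridomas (5 × 104) and decreasing doses of antigen (native HEL or HEL 48–61 peptide) in MEM with 10% FCS for 18 h. Supernatants went to IL-2-dependent CTLL-2 cells cultured 40 h, with [3H]thymidine for the last 24 h.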

In another data set the test system is type B T cells. The experiment in a line: Type B T cell hybridomas, recognition. The format is cell-based. As to conditions: none of the type B triggered up to the value. The procedure, abridged: as §1
Setting [2] is: batch Abbt (6/98), commercial source.
Where [3] appears, read: batch RD (7/00), tryptic peptide from HEL.

Take “48–63: HEL peptide 48–63, batches 1387 and Abbt (commercial source) (DGSTDYGILQINSRWW; UniProt P00698 66-81, looked up, fragment)”: in data set [1] (batch 1387 (8/99)), the percentage of isoaspartyl was found to be 0.1% and the pmol of isoaspartyl worked out at 0.3 pmol. Also, in data set [1] (setting [2]), the percentage of isoaspartyl is on record as 0 (0%) and the pmol of isoaspartyl is 0 (0%) pmol.
In data set [1] (setting [3]), 46–61: tryptic peptide from HEL had a percentage of isoaspartyl of 0.9% and a pmol of isoaspartyl of 2.1 pmol.
Consider “murine cytochrome c peptide, residues 90–104: murine cytochrome c peptide, residues 90–104 (ERADLIAYLKKATNE; UniProt P62897 91-105, looked up, fragment)”, for which the “T cell proliferation after immunization of mice” value in the data set on T cell proliferation is recorded as “did not trigger T cell proliferation”.
Turning to “HEL: HEL was purchased from Sigma-Aldrich”, in the data set on type A T cells, the “HEL concentration triggering all type A T cells” value was ~0.1 µM. In the data set on type B T cells, the “HEL concentration up to which none of the type B T cells were triggered” value is > 10 µM.
